Values after ≈ are worked out from the molar mass of the structure shown.
Legend:
[1] = test system: MCF7 (breast cancer) cells; experiment: MTT antiproliferative assay, MCF7; assay type: cell-based, human; details: for IC50: Homo sapiens, MCF7, 72 h, MCF-7, MTT, 72 h; for Lipophilic efficiency (LipE = pIC50 – logP): MCF-7
Outline: (§1)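 Cells from ECACC were grown in MEM with 10% FBS, non-essential amino acids and penicillin-streptomycin, at 37 °C and 5% CO2. Cells were seeded at 5000 per well, left overnight, then exposed to test compound 72 h. MTT was added for 4 h, and formazan was dissolved in DMSO (60 min, 37 °C) and read at 545 nm. Compounds giving >50% inhibition at 10 μM were rerun over 0.1–30 μM for IC50. Two independent experiments used five wells each, with cisplatin as positive control.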

[2] = Kinetic aqueous solubility; assay type: physicochemical; details: PBS buffer, pH 7.4, aqueous buffer, kinetic from dmso stock
Outline: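 10 mM DMSO stocks were diluted into PBS pH 7.4 to a 500 μM target and shaken 2 h at room temperature. Samples were vacuum-filtered, diluted with acetonitrile to prevent precipitation, and scanned by UV-vis over 250–500 nm. Concentration was derived from a 3-point calibration at each compound's λmax.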

[3] = test system: A2780 (ovarian cancer) cells; experiment: MTT antiproliferative assay, A2780; assay type: cell-based, human; details: for Lipophilic efficiency (LipE = pIC50 – logP): A2780; for IC50: Homo sapiens, A2780, 72 h
Outline: as §1

[4] = Intestinal-specific PAMPA; assay type: in vitro ADME; details: pH 6.5
Outline: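 Donor solutions at nominal 500 μM came from 10 mM DMSO stocks diluted in phosphate donor buffer, pH 6.5. The acceptor buffer held 5% DMSO. The membrane was phosphatidylcholine plus cholesterol in chloroform/dodecane/hexane (5:25:70 v/v). Plates were incubated 4 h at 37 °C, covered. Acceptor UV-vis absorbance was read over 250–500 nm. Pa was calculated by the Wohnsland–Faller equation from acceptor versus equilibrium absorbance at λmax.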

[5] = test system: MDA-MB-231 (breast cancer) cells; experiment: MTT antiproliferative assay, MDA-MB-231; assay type: cell-based, human; details: for IC50: Homo sapiens, MDA-MB-231, 72 h, MDA-MB-231, MTT, 72 h; for Lipophilic efficiency (LipE = pIC50 – logP): MDA-MB-231
Outline: as §1

[6] = test system: HeLa (cervical cancers) cells; experiment: MTT antiproliferative assay, HeLa; assay type: cell-based, human; details: for IC50: Homo sapiens, 72 h
Outline: as §1

| IC50 [1] [nM] | solubility kinetic at 2 h [2] [µM] | IC50 [3] [nM] | Papp at 4 h, 500 μM [4] [×10⁻⁶ cm/s] | IC50 [5] [nM] | IC50 [6] [nM] | Structure (SMILES) | Lipophilic efficiency (LipE = pIC50 – logP) [1] | Lipophilic efficiency (LipE = pIC50 – logP) [3] | Lipophilic efficiency (LipE = pIC50 – logP) [5] | Lipophilic efficiency (LipE = pIC50 – logP) [6] |
| --- | --- | --- | --- | --- | --- | --- | --- | --- | --- | --- |
| 1400 | 202 ± 1 (≈ 108 µg/mL) | 1600 | 32.4 ± 7.6 | 2200 | 3700 | COc1ccc(COC[C@@](O)(CNCc2ccccc2)[C@@H]2CC[C@@H](C)C[C@H]2OCc2ccc(OC)cc2)cc1 [Compound 50a] | −0.83 | −0.88 | −1.01 | −1.23 |
| 1600 | 259 ± 1.3 (≈ 143 µg/mL) | 1500 | 19.7 ± 1.6 | 1900 | 2800 | COc1ccc(COC[C@@](O)(CNCc2ccc(F)cc2)[C@@H]2CC[C@@H](C)C[C@H]2OCc2ccc(OC)cc2)cc1 [Compound 51a] | −0.84 | −0.80 | – | −1.08 |
| 1400 | 107 ± 2.6 (≈ 60.3 µg/mL) | 1300 | 23.7 ± 3.8 | 1700 | 2000 | COc1ccc(CNC[C@](O)(COCc2ccc(OC)cc2)[C@@H]2CC[C@@H](C)C[C@H]2OCc2ccc(OC)cc2)cc1 [Compound 52a] | −0.43 | −0.40 | −0.50 | −0.57 |
